Screening data: PubChem, Broad Institute
Ecoli rRNA inh: selective bacterial rRNA inhibition in E. coli; E. coli WT GFP vs humanized-ribosome RFP mutants, fluorescence, 24 h; active compounds read low; DMSO median 0, no signal -100; GFP signal change (wild-type ribosome), % (concentration not given with the values); actives 1.6% (n = 350,000);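 active means significant combined selectivity score with lowered wild-type GFP, culture density cut under 30%, mutant RFP and density less affected; inactive means any of these conditions unmet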
S100A4 MyoIIA: blocks human S100A4 binding to myosin IIA peptide; S100A4/TAMRA-MyoIIA peptide fluorescence polarization; inhibition, % at 10.7 µM; actives 0.14% (n = 360,000); AID 652163;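 active means mean inhibition of at least 70% across replicates, with every replicate also reaching that level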
Target sequence (P26447 whole entry, looked up): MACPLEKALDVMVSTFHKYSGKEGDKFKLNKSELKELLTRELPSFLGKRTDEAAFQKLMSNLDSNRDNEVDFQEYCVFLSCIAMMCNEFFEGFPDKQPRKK
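Compound dosing: one dose per compound; test system: human S100A4 monomer with TAMRA-labelled myosin IIA peptide; probe or stimulus: TAMRA-labelled myosin IIA heavy-chain peptide probe, 5 nM; medium: HEPES buffer with Ca2+, pH 7.2; schedule: 5 min incubation before reading; benchmarks: neutral control DMSO, positive control TFP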
Cneo AK release: causes C. neoformans cell lysis; adenylate kinase release luminescence, 4 h; normalised: neutral wells 0, clomiphene wells 100; lysis activity, % at 15 µM; actives 0.2% (n = 360,000); AID 651654;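 active means mean lysis activity across replicates of at least 80%, whatever share of replicates individually reach that level; inactive means mean lysis activity below 80%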
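Material – log-phase Cryptococcus neoformans yeast cells · Input – 5 × 10^6 yeast cells/mL · Medium – fresh YPD growth medium · Doses – single compound concentration per well · Timing – static 4 h at 37 °C with compound, 1 h detection · Detection – adenylate kinase release luminescence · Read-out – signal increase indicating cell lysis · Control set – Clomiphene as positive lysis control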
PGC1a acetyl inh: PGC1a acetylation modulation, inhibitor mode; U2OS PGC1a acetylation, AlphaScreen anti-acetyl-lysine; with virally co-expressed GCN5 acetyltransferase; inhibition, % at 15.6 µM; actives 0.17% (n = 350,000); AID 651687;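 active means every replicate shows inhibition of at least 40%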;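 further: 0% = neutral control wells and 100% = positive control wells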
SIRT5 inh: sirtuin-5 (human) deacylase inhibition. Q9NXA8. Purified SirT5, succinyl-peptide AMC, trypsin-coupled fluorescence. inhibition, % at 15 µM. AID 652115. actives 1.1% (n = 330,000); in the data active means inhibition above about 15%
Target sequence (Q9NXA8 whole entry, looked up): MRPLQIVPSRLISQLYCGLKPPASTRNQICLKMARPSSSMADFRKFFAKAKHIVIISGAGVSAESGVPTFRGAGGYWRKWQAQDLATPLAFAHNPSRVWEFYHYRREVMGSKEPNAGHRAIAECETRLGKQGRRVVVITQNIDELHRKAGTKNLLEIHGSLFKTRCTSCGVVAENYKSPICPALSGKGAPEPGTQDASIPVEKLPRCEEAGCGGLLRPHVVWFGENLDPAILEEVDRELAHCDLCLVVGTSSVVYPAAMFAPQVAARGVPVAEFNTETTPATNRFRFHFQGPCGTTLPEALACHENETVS
C2C12 statin: protects C2C12 myotubes from simvastatin toxicity; ATP luminescence, 48 h; scaled: DMSO 0, geranylgeraniol control 100; rescue of ATP level, % at 7.49 µM; actives 0.78% (n = 330,000); AID 602340;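 active means mean ATP rescue above about 67%, or every replicate alone reaching that limit, limit read from the data, passing the limit was not always enough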;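 further: myotubes were challenged with 10 µM simvastatin during compound exposure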
An asterisk follows results filed as active; / = no result shown; ! = not active in a repeat. Hits are enriched below; roughly 3% of the tested compounds scored in any of these assays.

SMILES | Ecoli rRNA inh | S100A4 MyoIIA | Cneo AK release | PGC1a acetyl inh | SIRT5 inh | C2C12 statin
CC(=O)Nc1ccc(S(=O)(=O)N2CCC(NC(C)=O)(c3cccc(F)c3)CC2)cc1 | / | / | 1 | -7 | / | 1
COc1ccc(CCNC(=S)N2CCC(C(N)=O)CC2)cc1 | 7 | -4 | -3 | 1 | -2 | 8
CN1CCN(C(=O)C[C@@H]2CC[C@@H]3[C@H](COC[C@H](O)CN3C(=O)Nc3ccc(F)cc3)O2)CC1 | 3 | 4 | -1 | -4 | 1 | -2
O=C(c1ccccc1)N1C[C@@H]2[C@H](c3ccccc31)[C@H](CO)N2C(=O)c1cccc(F)c1 | -1 | 0 | -2 | -5 | -2 | -6
CCCn1cc(S(=O)(=O)c2ccc(C)cc2)c(=O)c2cc(OC)c(OC)cc21 | -6 | 2 | 0 | -5 | 20* | 3
C[C@@H]1CN([C@@H](C)CO)C(=O)c2c(c3ccccc3n2C)-c2ccccc2CO[C@@H]1CN(C)S(=O)(=O)c1ccc(Cl)cc1 | 2 | 4 | 100* | -17 | 9 | 53
COc1ccc2c3c(n(C)c2c1)[C@@H](CO)N(C(=O)Cc1ccccc1)CC31CCN(C)CC1 | 0 | 5 | / | -10 | / | /
CCOC(=O)CCCCCC(=O)Nc1ccc2c(c1)C(=O)N([C@H](C)CO)C[C@@H](C)[C@@H](CN(C)S(=O)(=O)c1ccc(C)cc1)OCCCC[C@H](C)O2 | 8 | -2 | / | / | 21* | /
C[C@@H]1CN([C@H](C)CO)C(=O)Cc2cc(NC(=O)c3ccncc3)ccc2O[C@@H]1CN(C)S(=O)(=O)c1ccccc1 | 4 | -3 | -49 | 2 | 1 | 3
COc1ccc(CCNC(=O)Nc2nc(C(N)Cc3ccccc3)cs2)cc1OC (stereo not drawn) | -8 | -6 | 1 | -3 | -2 | 2
CNC(=O)c1ccc(-c2ccc(F)cc2)s1 | / | / | -7 | 7 | / | 69*
C[C@@H]1CCCCO[C@@H](CN(C)C(=O)Cc2ccccc2)[C@@H](C)CN([C@@H](C)CO)C(=O)c2cc(NC(=O)Nc3ccc(F)cc3)ccc2O1 | 2 | -8 | 0 | 3 | 32* | /
COCC(=O)Nc1ccc2c(c1)[C@@H]1C[C@H](CC(=O)NC3CCCCC3)O[C@H](CO)[C@@H]1O2 | -3 | -3 | 53 | 0 | 1 | -1
O=C(C[C@H]1CC[C@@H]2NC[C@H](O)COC[C@H]2O1)Nc1nccs1 | 3 | / | 1 | 0 | / | -29
C[C@@H]1CN([C@H](C)CO)C(=O)c2cccc(NC(=O)c3ccc(-c4nccs4)cc3)c2O[C@@H]1CN(C)Cc1ccc(C(F)(F)F)cc1 | -2 | -1 | 2 | -16 | 17* | 41
O=C(CN1CCN(C(c2ccccc2)c2ccccc2)CC1)N1CCN(c2ccccc2)CC1 | -38* | -8 | -1 | 9 | -4 | /
CCCS(=O)(=O)N1CCN(C2Cc3ccccc3C2)CC1 | -3 | -6 | / | -8 | 17* | 14
O=S(=O)(NCC[C@H]1CC[C@H](NS(=O)(=O)c2cccc(F)c2)[C@@H](CO)O1)c1cccc(F)c1 | -6 | 5 | / | 7 | 5 | /
Cc1cccc(S(=O)(=O)N2CCCCN3[C@@H](CO)[C@H](c4ccc(-c5ccccc5)cc4)[C@@H]3C2)c1 | / | 8 | 0 | -14 | 22* | /
CN(C)C(=O)COC(=O)/C=C/c1cn(-c2ccccc2)nc1-c1cccs1 | -32* | 9 | / | -32 | -2 | /
C[C@H](NC(=O)[C@H]1[C@H](CO)[C@H]2Cn3c(ccc(-c4ccncc4)c3=O)[C@H]2N1C)c1ccccc1 | -1 | -1 | -1 | / | 1 | 1
C[C@@H]1CN([C@@H](C)CO)C(=O)c2cc(NC(=O)CCC(F)(F)F)ccc2O[C@@H](C)CCCCO[C@@H]1CN(C)S(=O)(=O)c1ccccc1 | 1 | -3 | -1 | -8 | 1 | /
COc1ccc(/C=C2\Oc3cc(OCC(N)=O)ccc3C2=O)cc1OC | -29* | -2 | -4 | -2 | -1 | -35
O=C([C@@H]1[C@@H](CO)[C@@H]2Cn3c(cccc3=O)[C@H]1N2Cc1cccc(Cl)c1)N1CCCCC1 | 2 | 0 | -4 | / | -1 | -26
Cc1noc(C)c1NC(=O)NCC[C@H]1CC[C@@H](NC(=O)Cc2cccnc2)[C@H](CO)O1 | 3 | 9 | 4 | -6 | 1 | -4
SMILES | Ecoli rRNA inh | S100A4 MyoIIA | Cneo AK release | PGC1a acetyl inh | SIRT5 inh | C2C12 statin
CC1NC2(C(=O)N(Cc3ccccc3)c3ccccc32)C2C(=O)N(c3ccccc3)C(=O)C12 (stereo not drawn) | -7 | 86* | 1 | -2 | -5 | 11
COc1ccccc1/C=C/C(=O)NCC(=O)N/N=C/c1ccccc1 | -11 | 1 | / | / | -1 | /
Cc1cc(C(=O)Nc2cccc3c2O[C@H](CN(C)S(=O)(=O)c2ccc(Cl)cc2)[C@H](C)CN([C@H](C)CO)C3=O)n(C)n1 | -22* | -20 | -1 | 0 | -7 | 12
O=C(C[C@@H]1CC[C@H]2[C@@H](COC[C@@H](O)CN2CCc2ccccc2)O1)NCc1ccc(F)cc1 | -5 | -9 | 0 | -8 | -5 | 16
COC(=O)c1cc2c(c3c4cc(F)ccc4n(C(=O)c4ccccc4)c13)C(=O)N(Cc1ccco1)C2 | 4 | -2 | / | / | / | /
CCOC(=O)C1=NN(C(=O)Cc2ccccc2)C(O)(c2ccc(Cl)cc2)C1 (stereo not drawn) | / | / | 3 | 0 | / | 139*
N#Cc1c(N)[nH]c(C(=O)c2ccccc2)c1-c1ccc(Cl)cc1 | -44* | -8 | / | / | 0 | /
C[C@H](CO)N1C[C@H](C)[C@H](CN(C)S(C)(=O)=O)Oc2c(NS(=O)(=O)c3ccccc3)cccc2C1=O | 5 | 2 | -6 | 0 | -2 | -27
Cc1ccc(S(=O)(=O)N(C)C[C@H]2Oc3ccc(NC(=O)Nc4ccccc4)cc3C(=O)N([C@@H](C)CO)C[C@H]2C)cc1 | -1 | 102* | 4 | 4 | 4 | -8
C[C@@H]1CCCCO[C@@H](CN(C)S(=O)(=O)c2ccccc2)[C@H](C)CN([C@H](C)CO)C(=O)c2cc(NS(=O)(=O)c3ccccc3)ccc2O1 | 0 | -21 | -1 | -10 | 5 | /
O=C(C[C@H]1CC[C@@H](NC(=O)c2ccc3c(c2)OCO3)[C@H](CO)O1)NCc1ccc(Oc2ccccc2)cc1 | -3 | -13 | -1 | -11 | 1 | 68*
